Experimental data from ChEMBL document CHEMBL5634209, “Computational design, synthesis, and assessment of 3-(4-(4-(1,3,4-oxadiazol-2-yl)-1H-imidazol-2-yl)phenyl)-1,2,4-oxadiazole derivatives as effective epidermal growth factor receptor inhibitors: a prospective strategy for anticancer therapy” (RSC Med Chem, 2024).
One block for each molecule: values may come before it.

How the values were obtained:
PC-3 = assay: Antiproliferative activity against human PC-3 cells assessed as reduction in cell viability measured after 48 hrs by MTT assay; type: functional, cell-based; settings: PC-3, 48 h
Procedure, shortened: (§1)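 Cells were grown at 37 °C in 5% CO2 in medium with 10% FBS: RPMI-1640 for A549, DU-145 and HepG2, and DMEM/F12 for PC-3. They were seeded at 5×10^3/well. At 70–80% confluence they were exposed to a concentration range diluted from a 60 mM DMSO stock for 48 h at 37 °C, with 0.1% DMSO as vehicle. MTT 5 mg/mL stock was added for 4 h, formazan dissolved in DMSO, A570 read, and % inhibition calculated against control. IC50 was taken from the concentration series.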

A549 = assay: Antiproliferative activity against human A549 cells assessed as reduction in cell viability measured after 48 hrs by MTT assay; type: functional, cell-based; settings: A549, 48 h; procedure, shortened: as §1
HepG2 [1] = assay: Antiproliferative activity against human HepG2 cells assessed as reduction in cell viability measured after 48 hrs by MTT assay; type: functional, cell-based; settings: HepG2, 48 h; procedure, shortened: as §1
[2] = Cytotoxicity against African green monkey Vero cells assessed as reduction in cell viability measured after 48 hrs by MTT assay; type: toxicity, cell-based; settings: African green monkey (Chlorocebus sabaeus)
[3] = Selectivity index, ratio of IC50 for cytotoxicity against African green monkey Vero cells to IC50 for antiproliferative activity against human PC-3 cells; type: toxicity, cell-based; settings: Vero cells versus PC-3 cells, read-out: Ratio IC50
[4] = Selectivity index, ratio of IC50 for cytotoxicity against African green monkey Vero cells to IC50 for antiproliferative activity against human A549 cells; type: toxicity, cell-based; settings: Vero cells versus A549 cells, read-out: Ratio IC50
[5] = Selectivity index, ratio of IC50 for cytotoxicity against African green monkey Vero cells to IC50 for antiproliferative activity against human HepG2 cells; type: toxicity, cell-based; settings: Vero cells versus HepG2 cells, read-out: Ratio IC50
DU-145 = assay: Antiproliferative activity against human DU-145 cells assessed as reduction in cell viability measured after 48 hrs by MTT assay; type: functional, cell-based; settings: DU-145, 48 h; procedure, shortened: as §1
[6] = Selectivity index, ratio of IC50 for cytotoxicity against African green monkey Vero cells to IC50 for antiproliferative activity against human DU-145 cells; type: toxicity, cell-based; settings: Vero cells versus DU-145 cells, read-out: Ratio IC50
[7] = molecular target: Epidermal growth factor receptor (Homo sapiens, UniProt P00533); assay: Inhibition of wild type EGFR (unknown origin) incubated for 40 mins by Kinase Glo Max reagent based luminescence analysis
Chain of Epidermal growth factor receptor (Homo sapiens, UniProt P00533) (P00533 whole entry): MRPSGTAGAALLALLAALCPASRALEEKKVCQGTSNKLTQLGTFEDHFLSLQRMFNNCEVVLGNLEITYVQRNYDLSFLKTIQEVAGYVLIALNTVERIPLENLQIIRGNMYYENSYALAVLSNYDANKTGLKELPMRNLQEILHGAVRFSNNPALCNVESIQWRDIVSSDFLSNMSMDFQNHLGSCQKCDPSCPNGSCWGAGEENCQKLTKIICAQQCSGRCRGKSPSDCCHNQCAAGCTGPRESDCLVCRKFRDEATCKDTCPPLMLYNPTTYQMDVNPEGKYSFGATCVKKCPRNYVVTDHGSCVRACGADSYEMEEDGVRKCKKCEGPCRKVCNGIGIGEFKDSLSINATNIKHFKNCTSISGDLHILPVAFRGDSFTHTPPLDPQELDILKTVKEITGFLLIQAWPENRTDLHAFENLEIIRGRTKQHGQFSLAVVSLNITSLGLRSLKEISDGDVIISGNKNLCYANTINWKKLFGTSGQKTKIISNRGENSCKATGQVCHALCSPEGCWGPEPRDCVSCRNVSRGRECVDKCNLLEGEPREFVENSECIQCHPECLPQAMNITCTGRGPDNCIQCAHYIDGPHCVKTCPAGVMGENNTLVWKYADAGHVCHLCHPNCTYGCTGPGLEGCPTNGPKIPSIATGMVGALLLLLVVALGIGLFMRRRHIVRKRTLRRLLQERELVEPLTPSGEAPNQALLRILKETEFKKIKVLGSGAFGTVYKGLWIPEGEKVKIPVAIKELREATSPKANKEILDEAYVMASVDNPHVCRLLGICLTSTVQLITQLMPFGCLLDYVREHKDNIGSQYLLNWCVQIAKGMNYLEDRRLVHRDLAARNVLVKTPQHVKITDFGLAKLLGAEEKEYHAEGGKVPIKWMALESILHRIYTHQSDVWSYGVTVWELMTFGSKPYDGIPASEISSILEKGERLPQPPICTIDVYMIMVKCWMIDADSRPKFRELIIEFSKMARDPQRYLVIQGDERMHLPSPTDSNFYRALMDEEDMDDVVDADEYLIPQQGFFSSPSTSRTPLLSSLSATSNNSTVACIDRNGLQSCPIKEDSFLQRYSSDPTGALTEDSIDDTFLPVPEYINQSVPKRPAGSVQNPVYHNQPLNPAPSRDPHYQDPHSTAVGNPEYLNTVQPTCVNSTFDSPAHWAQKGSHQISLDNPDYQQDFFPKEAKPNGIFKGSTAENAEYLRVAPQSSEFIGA

[8] = molecular target: Epidermal growth factor receptor (Homo sapiens, UniProt P00533, T790M); assay: Inhibition of EGFR T790M mutant (unknown origin) incubated for 40 mins by Kinase Glo Max reagent based luminescence analysis
Chain of Epidermal growth factor receptor (Homo sapiens, UniProt P00533, T790M) (P00533 25-1210 T790M limits assumed): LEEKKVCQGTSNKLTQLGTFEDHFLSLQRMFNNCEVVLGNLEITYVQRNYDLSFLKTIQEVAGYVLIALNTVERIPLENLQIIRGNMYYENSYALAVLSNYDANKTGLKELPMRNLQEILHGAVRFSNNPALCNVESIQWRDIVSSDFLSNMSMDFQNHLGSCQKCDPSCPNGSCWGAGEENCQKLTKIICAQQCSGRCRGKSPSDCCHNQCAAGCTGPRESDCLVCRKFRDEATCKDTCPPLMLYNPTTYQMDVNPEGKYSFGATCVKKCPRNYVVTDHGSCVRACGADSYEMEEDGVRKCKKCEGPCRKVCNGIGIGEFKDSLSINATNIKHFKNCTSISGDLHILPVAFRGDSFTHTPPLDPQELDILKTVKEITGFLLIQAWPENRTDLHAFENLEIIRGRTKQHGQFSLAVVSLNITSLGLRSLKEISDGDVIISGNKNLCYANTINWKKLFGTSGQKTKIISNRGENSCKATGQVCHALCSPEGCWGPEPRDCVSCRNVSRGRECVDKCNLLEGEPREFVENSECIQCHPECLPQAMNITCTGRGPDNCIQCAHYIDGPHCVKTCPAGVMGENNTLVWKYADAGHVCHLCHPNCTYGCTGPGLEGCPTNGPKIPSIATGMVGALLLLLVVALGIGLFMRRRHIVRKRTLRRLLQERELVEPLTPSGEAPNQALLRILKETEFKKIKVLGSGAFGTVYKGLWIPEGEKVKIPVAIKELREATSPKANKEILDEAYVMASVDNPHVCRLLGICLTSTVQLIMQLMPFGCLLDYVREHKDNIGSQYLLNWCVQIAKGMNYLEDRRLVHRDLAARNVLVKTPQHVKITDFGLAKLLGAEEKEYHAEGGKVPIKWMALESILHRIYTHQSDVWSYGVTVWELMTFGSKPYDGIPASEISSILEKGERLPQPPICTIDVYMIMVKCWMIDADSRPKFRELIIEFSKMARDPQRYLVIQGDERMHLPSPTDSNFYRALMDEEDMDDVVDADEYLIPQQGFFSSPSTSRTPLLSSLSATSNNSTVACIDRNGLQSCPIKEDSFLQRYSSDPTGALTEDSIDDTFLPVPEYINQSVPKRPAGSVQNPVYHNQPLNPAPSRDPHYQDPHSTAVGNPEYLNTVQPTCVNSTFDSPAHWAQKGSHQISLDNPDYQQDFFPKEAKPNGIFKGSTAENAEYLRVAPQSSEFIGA

HepG2 [9] = assay: Induction of cell cycle arrest in human HepG2 cells assessed as accumulation of cell debris at 0.11 uM incubated for 24 hrs by propidium iodide staining based flow cytometry (reference value: 0.12%); type: functional
Procedure, shortened: (§2)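 HepG2 cells were seeded, incubated overnight at 37 °C and, at 70–80% confluence, treated 24 h with 0.11, 0.22 or 0.44 µM in fresh medium; untreated cells served as control. Cells were then digested, washed in PBS and fixed in pre-cooled 75% ethanol at 4 °C for over 18 h. Staining used propidium iodide 50 µg/mL plus RNase 50 µg/mL for 30 min at 37 °C, and DNA content was read by flow cytometry.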

HepG2 [10] = assay: Induction of cell cycle arrest in human HepG2 cells assessed as accumulation of cells at G0/G1 phase at 0.11 uM incubated for 24 hrs by propidium iodide staining based flow cytometry (reference value: 35.61%); type: functional; procedure, shortened: as §2
HepG2 [11] = assay: Induction of cell cycle arrest in human HepG2 cells assessed as accumulation of cells at G2/M phase at 0.11 uM incubated for 24 hrs by propidium iodide staining based flow cytometry (reference value: 18.81%); type: functional; procedure, shortened: as §2
HepG2 [12] = assay: Induction of cell cycle arrest in human HepG2 cells assessed as accumulation of cells at S phase at 0.11 uM incubated for 24 hrs by propidium iodide staining based flow cytometry (reference value: 46.98%); type: functional; procedure, shortened: as §2
HepG2 [13] = assay: Induction of cell cycle arrest in human HepG2 cells assessed as accumulation of cell debris at […] incubated for 24 hrs by propidium iodide staining based flow cytometry (reference value: 0.12%); type: functional; settings: dose 0.22 µM
HepG2 [14] = assay: Induction of cell cycle arrest in human HepG2 cells assessed as accumulation of cells at G0/G1 phase at […] incubated for 24 hrs by propidium iodide staining based flow cytometry (reference value: 35.61%); type: functional; settings: dose 0.22 µM
HepG2 [15] = assay: Induction of cell cycle arrest in human HepG2 cells assessed as accumulation of cells at G2/M phase at […] incubated for 24 hrs by propidium iodide staining based flow cytometry (reference value: 18.81%); type: functional; settings: dose 0.22 µM
HepG2 [16] = assay: Induction of cell cycle arrest in human HepG2 cells assessed as accumulation of cells at S phase at […] incubated for 24 hrs by propidium iodide staining based flow cytometry (reference value: 46.98%); type: functional; settings: dose 0.22 µM
HepG2 [17] = assay: Induction of cell cycle arrest in human HepG2 cells assessed as accumulation of cell debris at 0.44 uM incubated for 24 hrs by propidium iodide staining based flow cytometry (reference value: 0.12%); type: functional; procedure, shortened: as §2
HepG2 [18] = assay: Induction of cell cycle arrest in human HepG2 cells assessed as accumulation of cells at G0/G1 phase at 0.44 uM incubated for 24 hrs by propidium iodide staining based flow cytometry (reference value: 35.61%); type: functional; procedure, shortened: as §2
HepG2 [19] = assay: Induction of cell cycle arrest in human HepG2 cells assessed as accumulation of cells at G2/M phase at 0.44 uM incubated for 24 hrs by propidium iodide staining based flow cytometry (reference value: 18.81%); type: functional; procedure, shortened: as §2
HepG2 [20] = assay: Induction of cell cycle arrest in human HepG2 cells assessed as accumulation of cells at S phase at 0.44 uM incubated for 24 hrs by propidium iodide staining based flow cytometry (reference value: 46.98%); type: functional; procedure, shortened: as §2
HepG2 [21] = assay: Induction of apoptosis in human HepG2 cells assessed as viable cells at 0.11 uM incubated for 24 hrs by AnnexinV-FITC/PI staining based flow cytometry (reference value: 96.94%); type: functional; settings: read-out: Activity
HepG2 [22] = assay: Induction of apoptosis in human HepG2 cells assessed as early apoptotic cells at 0.11 uM incubated for 24 hrs by AnnexinV-FITC/PI staining based flow cytometry (reference value: 2.91%); type: functional
HepG2 [23] = assay: Induction of apoptosis in human HepG2 cells assessed as late apoptotic cells at 0.11 uM incubated for 24 hrs by AnnexinV-FITC/PI staining based flow cytometry (reference value: 0.032%); type: functional
HepG2 [24] = assay: Induction of apoptosis in human HepG2 cells assessed as necrotic cells at 0.11 uM incubated for 24 hrs by AnnexinV-FITC/PI staining based flow cytometry (reference value: 0.12%); type: functional
HepG2 [25] = assay: Induction of apoptosis in human HepG2 cells assessed as viable cells at […] incubated for 24 hrs by AnnexinV-FITC/PI staining based flow cytometry (reference value: 96.94%); type: functional; settings: dose 0.22 µM, read-out: Activity
HepG2 [26] = assay: Induction of apoptosis in human HepG2 cells assessed as early apoptotic cells at […] incubated for 24 hrs by AnnexinV-FITC/PI staining based flow cytometry (reference value: 2.91%); type: functional; settings: dose 0.22 µM
HepG2 [27] = assay: Induction of apoptosis in human HepG2 cells assessed as late apoptotic cells at […] incubated for 24 hrs by AnnexinV-FITC/PI staining based flow cytometry (reference value: 0.032%); type: functional; settings: dose 0.22 µM
HepG2 [28] = assay: Induction of apoptosis in human HepG2 cells assessed as necrotic cells at […] incubated for 24 hrs by AnnexinV-FITC/PI staining based flow cytometry (reference value: 0.12%); type: functional; settings: dose 0.22 µM
HepG2 [29] = assay: Induction of apoptosis in human HepG2 cells assessed as viable cells at 0.44 uM incubated for 24 hrs by AnnexinV-FITC/PI staining based flow cytometry (reference value: 96.94%); type: functional; settings: read-out: Activity
HepG2 [30] = assay: Induction of apoptosis in human HepG2 cells assessed as early apoptotic cells at 0.44 uM incubated for 24 hrs by AnnexinV-FITC/PI staining based flow cytometry (reference value: 2.91%); type: functional
HepG2 [31] = assay: Induction of apoptosis in human HepG2 cells assessed as late apoptotic cells at 0.44 uM incubated for 24 hrs by AnnexinV-FITC/PI staining based flow cytometry (reference value: 0.032%); type: functional
HepG2 [32] = assay: Induction of apoptosis in human HepG2 cells assessed as necrotic cells at 0.44 uM incubated for 24 hrs by AnnexinV-FITC/PI staining based flow cytometry (reference value: 0.12%); type: functional

SMILES: O=[N+]([O-])c1cc(-c2nc(-c3ccc(-c4nc(-c5nnc(-c6ccncc6)o5)c[nH]4)cc3)no2)cc([N+](=O)[O-])c1
- IC50 (PC-3): 6220 nM
- IC50 (A549): 5490 nM
- IC50 (HepG2 [1]): 3610 nM
- IC50 at 48 h [2]: > 25000 nM
- selectivity ratio [3]: 4.01
- selectivity ratio [4]: 4.55
- selectivity ratio [5]: 6.92

SMILES: COc1cc(OC)cc(-c2nc(-c3ccc(-c4nc(-c5nnc(-c6ccncc6)o5)c[nH]4)cc3)no2)c1
- IC50 (PC-3): 980 nM
- IC50 (A549): 860 nM
- IC50 (HepG2 [1]): 273 nM
- IC50 (DU-145): 880 nM
- IC50 at 48 h [2]: > 15000 nM
- selectivity ratio [3]: 15.3
- selectivity ratio [4]: 17.4
- selectivity ratio [5]: 54.9
- selectivity ratio [6]: 17
- IC50 [7]: 217 nM
- IC50 [8]: 1230 nM

SMILES: COc1cc(-c2nc(-c3ccc(-c4nc(-c5nnc(-c6ccncc6)o5)c[nH]4)cc3)no2)cc(OC)c1OC
- IC50 (PC-3): 120 nM
- IC50 (A549): 130 nM
- IC50 (HepG2 [1]): 110 nM
- IC50 (DU-145): 430 nM
- IC50 at 48 h [2]: > 14000 nM
- selectivity ratio [3]: 117
- selectivity ratio [4]: 108
- selectivity ratio [5]: 127
- selectivity ratio [6]: 32.5
- IC50 [7]: 102 nM
- IC50 [8]: 1090 nM
- Activity (HepG2 [9]): 0.71%
- Activity (HepG2 [10]): 37.51%
- Activity (HepG2 [11]): 23.99%
- Activity (HepG2 [12]): 38.98%
- Activity (HepG2 [13]): 6.72%
- Activity (HepG2 [14]): 36.01%
- Activity (HepG2 [15]): 34.03%
- Activity (HepG2 [16]): 31.16%
- Activity (HepG2 [17]): 41.32%
- Activity (HepG2 [18]): 35.02%
- Activity (HepG2 [19]): 47.32%
- Activity (HepG2 [20]): 19.22%
- viability at 0.11 µM (HepG2 [21]): 79.6%
- Activity (HepG2 [22]): 11.32%
- Activity (HepG2 [23]): 8.96%
- Activity (HepG2 [24]): 0.14%
- viability at […] (HepG2 [25]): 65.4%
- Activity (HepG2 [26]): 12.33%
- Activity (HepG2 [27]): 21.78%
- Activity (HepG2 [28]): 0.456%
- viability at 0.44 µM (HepG2 [29]): 53.3%
- Activity (HepG2 [30]): 18.23%
- Activity (HepG2 [31]): 27.92%
- Activity (HepG2 [32]): 0.563%

The next lines start with results.

- IC50 (PC-3): 3470 nM
- IC50 (A549): 2680 nM
- IC50 (HepG2 [1]): 3760 nM
- IC50 (DU-145): 4250 nM
SMILES: Brc1ccc(-c2nc(-c3ccc(-c4nc(-c5nnc(-c6ccncc6)o5)c[nH]4)cc3)no2)cc1
- IC50 at 48 h [2]: > 20000 nM
- selectivity ratio [3]: 5.34
- selectivity ratio [4]: 7.46
- selectivity ratio [5]: 5.31
- selectivity ratio [6]: 4.7

- IC50 (A549): 8210 nM
- IC50 (HepG2 [1]): 6990 nM
SMILES: N#Cc1ccc(-c2nc(-c3ccc(-c4nc(-c5nnc(-c6ccncc6)o5)c[nH]4)cc3)no2)cc1
- IC50 at 48 h [2]: > 23000 nM
- selectivity ratio [4]: 2.8
- selectivity ratio [5]: 3.29
